The nature of the series: Toxicity liver stage against HepG2, at 10uM. Type of series: cell-based. Also noted: test concentration 10 uM, cell line HepG2-A16-CD81EGFP. The conditions noted are these: human, HepG2-A16-CD81EGFP cells; read-out: INHIBITION
An outline of the steps: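 Uninfected HepG2-A16-CD81EGFP cells, 3 × 10^3 per well, 1536-well, plated on prespotted compound at 10 μM final, parasite-free screening media added to match infected plates; puromycin 10 μM positive, DMSO 0.5% negative; run in parallel with 48 h PbLuc assay at 37 °C, 5% CO2; viability by CellTiter-Glo luminescence, normalized to controls.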

Regarding `COC(=O)c1sccc1S(=O)(=O)NCCc1ccoc1`, the cytotoxicity at 10 µM came out at 2.6%. Take `COC(=O)CN1CCCn2nc(CCC(=O)N3CCCC3)cc2C1`: the cytotoxicity at 10 µM was -204%.

For the molecule `O=C(O)[C@@H]1CN(C(=O)CN2Cc3ccccc3C2)C[C@H]1c1ccncc1`, the cytotoxicity at 10 µM was determined as 4.85%. Turning to `O=C(Cc1c(F)cccc1F)N1CCN(CC(=O)N2CCCC2)CC1`, the cytotoxicity at 10 µM worked out at 4.57%. The same measure for `CCN(c1ccc(C(=O)N2CCC(C)CC2)cc1)S(=O)(=O)CC`: 7.36%; for `Cc1nc(-c2nc(C(=O)N3CCOCC3)c3ccccn23)cn1C(C)C`: 1.53%; for `Cc1nc(C)c(C(=O)N2Cc3ccccc3OCC2Cn2ccnc2)o1` (stereo unspecified): 7.92%. The same measure for `CCC(C)(NCc1nc(C)c(C)o1)c1nccs1` (stereo unspecified): -2.05%. Regarding `O=C(CN1C(=O)c2ccccc2CS1(=O)=O)c1ccccc1`, the cytotoxicity at 10 µM turned out to be 15.3%. In the case of `CN(C)C(=O)c1ccc(C(C(=O)O)N(C)Cc2ccccc2Cl)cc1` (stereo unspecified), the cytotoxicity at 10 µM was -54.6%. The same measure for `CCN(C)C(=O)c1ccc(N2CCC(Oc3cccc(F)c3)CC2)nc1`: -23.7%; for `CCC(C(=O)NCc1ccncc1)N(c1ccc(OC)cc1)S(C)(=O)=O` (stereo unspecified): -10.2%. With `COCCC(=O)N1CCC2(CCN(Cc3cccc(F)c3)C2)C1` (stereo unspecified), the cytotoxicity at 10 µM is -60.2%. As for `CN(Cc1ccsc1)C(=O)CN1CCCC1Cn1cccn1` (stereo unspecified), the cytotoxicity at 10 µM was -3.78%.

With `CCCC(=O)Nc1sc(C(=O)OCC)c(C)c1C#N`, the cytotoxicity at 10 µM came out at 8.29%.

On to `Cc1noc(CCNC(=O)NCc2ccc(OC3CCCC3)cc2)n1`, for which the cytotoxicity at 10 µM came out at 13.2%. For `CN(C)CC(=O)N1C[C@@H]2CC[C@H](Oc3ccccc3Cl)[C@@H]2C1`, the cytotoxicity at 10 µM is 3.22%. As for `Nc1cc(CC2COc3ccccc3C2)ccn1` (stereo unspecified), the cytotoxicity at 10 µM was -0.911%. `CN(Cc1nc(C2CC2)no1)C(=O)C1COc2ccccc2C1` (stereo unspecified): the cytotoxicity at 10 µM was -0.509%. In the case of `CCN(CC)CCn1c(NC(=O)c2scnc2C)nc2ccccc21`, the cytotoxicity at 10 µM was -27.5%.

With `COc1ccc(C(=O)O)c(OCC(=O)NC(C)c2ccc(F)cc2)c1` (stereo unspecified), the cytotoxicity at 10 µM turned out to be 1.65%. Under `CSCC(C)NCc1ccc2[nH]c(C)c(C)c2c1` (stereo unspecified) stands -0.369%. For `OCc1cn(Cc2cccc(F)c2)nn1`, the cytotoxicity at 10 µM turned out to be 8.95%. For the molecule `c1cncc(COCc2nnc3n2CCN(Cc2cccs2)C3)c1`, the cytotoxicity at 10 µM stood at 0.399%.

With `COc1cccc(NC(=O)Cn2cc(-c3ccccc3)ncc2=O)c1`, the cytotoxicity at 10 µM was -0.0638%. As to `CCCN1CCN(C(=O)c2ccc(Cn3cc(Br)cn3)cc2)CC1`, the cytotoxicity at 10 µM is -6.11%. Under `Cn1cc(-c2cc(C(=O)N3CCOCC3)c3ccc(F)cc3n2)cn1` stands 1.5%; under `Cc1noc(-c2cnc(NC(C)C)nc2-c2ccco2)c1C`, -0.275%. Consider `CNC(=O)c1cccnc1NCCOc1ccc(CC#N)cc1`, for which the cytotoxicity at 10 µM was -1.53%. For `COc1cccc(-c2n[nH]c3c2CN(C(=O)C2=C(C)OCCO2)CC3)c1`, the cytotoxicity at 10 µM is 3.28%. As to `CCN1CC(C(=O)N(C)Cc2ccon2)CC1=O` (stereo unspecified), the cytotoxicity at 10 µM was 7.08%. With `Cn1c(CCC(=O)N2CCC3(CCCO3)CC2)nc2cccnc21`, the cytotoxicity at 10 µM stood at 0.592%. On to `O=C([C@@H]1COC[C@H]2CN(C3CCOCC3)C[C@H]21)N1CCCCO1`, for which the cytotoxicity at 10 µM was -6.28%.

Turning to `CNS(=O)(=O)c1ccc(CNC(=O)N2CCOC(C)C2)cc1` (stereo unspecified), the cytotoxicity at 10 µM was 9.15%. With `CC(C)NC(=O)C1CN(C(=O)Nc2ccc(F)cc2)CC12CCOCC2` (stereo unspecified), the cytotoxicity at 10 µM was -80.9%. Take `Cc1c(NC(=O)C(C)N(C)C)c(=O)n(-c2ccccc2)n1C` (stereo unspecified): the cytotoxicity at 10 µM was 1.11%. The same measure for `CCc1ccccc1NC(=O)c1cccc(N(C)S(C)(=O)=O)c1C`: -4.68%; for `COc1cccc(C(=O)N2CCc3c(nc(N)[nH]c3=O)C2)c1OC`: -9.91%; for `O=C(CN1CCOC(Cn2cncn2)C1)NC(C1CC1)C1CC1` (stereo unspecified): -49.5%. Take `CCn1c(Cn2cncn2)nnc1C1CCN(Cc2cccnc2)CC1`: the cytotoxicity at 10 µM was 5.91%.

With `COc1ccc(CN2CCOC3(CCCN(C(C)=O)C3)C2)cc1` (stereo unspecified), the cytotoxicity at 10 µM is 3.88%. For `CNS(=O)(=O)CCNCC1(O)CCCN(CCC2CCCCC2)C1=O` (stereo unspecified), the cytotoxicity at 10 µM was 0.28%.

As to `CCN1CCC(N[C@@H]2CC[C@@H]2NC(=O)Cc2csc(C)n2)CC1`, the cytotoxicity at 10 µM came to 1.82%. For the molecule `Cc1ncc2c(n1)CN(CC(O)COc1ccc(C#N)cc1)CC2` (stereo unspecified), the cytotoxicity at 10 µM worked out at 7.45%.

On to `CCSC1=Nc2c(cnn2-c2ccc(Cl)cc2)C2=NCCCN12`, for which the cytotoxicity at 10 µM turned out to be 8.49%. For `Cc1cc2ccccc2n1CCC(=O)N1CCN(C)CC1C(N)=O` (stereo unspecified), the cytotoxicity at 10 µM is -1.04%. Under `CN(C)c1ccc(CNC(=O)NCCc2cn3ccccc3n2)cn1` stands -3.06%; under `COc1cc(C(=O)N2CCO[C@H]3[C@H](OCC4CC4)CC[C@@H]32)ccc1F`, 9.32%. Take `CCOCC1CN(C(=O)Cc2ccccn2)Cc2cn(CC)nc21` (stereo unspecified): the cytotoxicity at 10 µM was determined as 5.06%. Under `O=C(CCN1CCOCC1)Nc1cccc(CNCc2ccsc2)c1` stands -4.66%; under `O=S1(=O)COCCN1Cc1ccc(Cl)c(Cl)c1`, 8.44%; under `O=C(c1ccncc1)N1CC[C@@H]2CN(C3CCOCC3)CCO[C@@H]2C1`, -110%. For `Cc1nn(C)c(Oc2ccccc2)c1CNC1CCCCNC1=O` (stereo unspecified), the cytotoxicity at 10 µM turned out to be 2.56%. Consider `N#Cc1ccc(S(=O)(=O)N2CSCC2C(=O)NCC(F)(F)F)cc1` (stereo unspecified), for which the cytotoxicity at 10 µM was -7.6%. For `Cc1ccccc1OCCn1cnc2oc(C)c(C(=O)O)c2c1=O`, the cytotoxicity at 10 µM was 11%. Turning to `F[C@@H]1CN(CC2CC2)C[C@@H]1OCc1nc2ccccc2[nH]1`, the cytotoxicity at 10 µM is -1.34%. Take `COCCOc1ncccc1C(=O)N(C)c1ccc(OC)nc1`: the cytotoxicity at 10 µM was -44.4%. Regarding `Cc1nn(C)c2cnn(CC(=O)NCc3cccs3)c12`, the cytotoxicity at 10 µM was 6.28%. Consider `O=C(CCCn1cncn1)N1CCC2(CCCNC2=O)C1` (stereo unspecified), for which the cytotoxicity at 10 µM was -3.89%. Under `O=C(NCc1cn2cccnc2n1)C1CC(=O)N(Cc2ccccn2)C1` (stereo unspecified) stands 2.69%; under `CCn1nccc1CNC(=O)C1CC1`, -12.2%; under `COCc1cc(N(C)Cc2cc(C(C)(C)C)n[nH]2)ncn1`, -1.15%. `CC(C)CN1CCC(c2nc3ccc(NC(C)C)cn3n2)CC1`: the cytotoxicity at 10 µM was 1.13%.

For `O=C(CSc1ccc(F)c(F)c1)NS(=O)(=O)c1ccc2c(c1)OCCO2`, the cytotoxicity at 10 µM is -4.28%. For `CC(C)(C)n1cc(CNC2CCN(C(=O)c3ccco3)CC2)cn1`, the cytotoxicity at 10 µM is -8.08%.

For `Cc1cc(NC(=O)N2CCN(C)CC2C)n(CCC#N)n1` (stereo unspecified), the cytotoxicity at 10 µM is 2.35%. Turning to `Cc1ccc(C(=O)NCCCS(=O)(=O)c2ccccc2)c(=O)[nH]1`, the cytotoxicity at 10 µM is -4.97%. Under `CCn1ccnc1CN1CCCN(C(=O)c2cc(C)nn2CC)CC1` stands -5.89%; under `Cc1csc(Nc2cc(C3CCCCN3C)nc(C)n2)n1` (stereo unspecified), 4.73%. Under `CCOc1ncccc1C(=O)NCCN(CC)C1CC1` stands 4.4%; under `O=C(NCCc1c[nH]cn1)C1CCCN(Cc2ccco2)C1` (stereo unspecified), -0.123%.

For the origin of these results see ChEMBL document CHEMBL4513216, “Probing the Open Global Health Chemical Diversity Library for Multistage-Active Starting Points for Next-Generation Antimalarials” (ACS Infect Dis, 2020).
